PGC1a acetyl inh – inhibitors of PGC1a acetylation signal, primary screen, cell-based, U2OS, AlphaScreen, inhibitor mode. inhibition, % at 15.6 µM. AID 651687, 2012. AlphaScreen anti-acetyl-lysine; with virally co-expressed GCN5 acetyltransferase. actives 0.17% (n = 350,000);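 active = every replicate shows inhibition of at least 40%; inconclusive = mean inhibition at least 40% but some replicate below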;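 also: 0% = neutral control wells and 100% = positive control wells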
Env fusion inh – inhibitors of HIV-1 Env-driven cell-cell fusion, primary screen, HeLa-JRFL effector, CEM21 target cells, luciferase; actives 1.1% (n = 360,000); AID 651610, 2012; inhibition, % at 12.3 µM;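 active = mean replicate inhibition score of at least 50 and every replicate individually at or above 50; inconclusive = only one of the two criteria met; inactive = mean below 50 and not all replicates reaching 50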;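 also: 0% = plate neutral controls and 100% = maraviroc near 300 nM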
PAX8 inh HTS – inhibitors of PAX8-driven TPO luciferase reporter, primary screen, RMG-I cells, single concentration; SteadyGlo, 24 h; inhibition, % at 12.6 µM; actives 1.2% (n = 360,000);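 active = mean replicate inhibition at least 60% with every replicate also reaching 60%; inconclusive = only one of the two criteria is met; inactive = mean below 60% and not all replicates reaching 60%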;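 also: luciferase light reporting Pax8 driven TPO promoter activity; plate controls were median of neutral control wells for no effect and mitoxantrone controls for full effect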
F508del corr – F508del CFTR correction, initial screen, CFBE line, single point. CFBE cells, YFP halide quenching; stimulated with forskolin plus potentiator P3; % fluorescence drop versus neutral controls. activity (quench increase), % at 7.58 µM. actives 0.36% (n = 350,000). AID 720511, 2013;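 active = mean added fluorescence quench of at least 8% versus neutral control, with both replicates also reaching 8%; inconclusive = only one of the mean or replicate conditions met; inactive = mean below 8% and not both replicates reaching 8%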;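 also: cells transiently co-express mutant CFTR-F508del with the halide-sensitive YFP; corrector assay measuring rescue of mutant channel to the surface after 24 h compound exposure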
FN deposition inh – inhibitors of fibronectin matrix deposition, primary screen, AH1F cells, Alexa488-fibronectin fluorescence, plate reader; AH1F fibroblasts, overnight; actives 0.086% (n = 350,000); AID 743247, 2014; inhibition, % at 12.6 µM;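 active = mean inhibition across replicates of 30% or more, regardless of how many single replicates reach that level; inconclusive = mean under 30% yet at least half of replicates reach 30%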;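 also: positive control wells lacked labelled fibronectin entirely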
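Assay system: AH1F fibroblast monolayer, labelled fibronectin deposition. Amount: 10000 cells per well. Also added: labelled fibronectin 24 nM. Compound: single-point pinned compound. Incubation: cell attachment 1 h, compound and FN exposure overnight. Detection: fluorescence after three HBSS washes, excitation 485 nm, emission 525 nm. Read-out: inhibition of fibronectin deposition signal.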
EWS-Fli block – EWS/Fli-driven NR0B1 reporter inhibitors, primary screen, A673 cells, NR0B1 luciferase, luminescence, MLPCN library. viability-normalised. inhibition, % at 12.6 µM. actives 0.67% (n = 350,000). AID 651661, 2012;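 active = mean inhibition of at least 50% after viability correction, with every replicate also passing that limit; inconclusive = mean reaches 50% but only one of two replicates passes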;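 also: firefly luciferase signal divided by Alamar Blue viability fluorescence both relative to DMSO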
Active calls of the source: *; u = inconclusive; x = no result shown; [ ] = dose if it differs, or a comment. Compounds with a hit are over-represented: about 2.3% of the library has one in this group of screens.

SMILES	PGC1a acetyl inh	Env fusion inh	PAX8 inh HTS	F508del corr	FN deposition inh	EWS-Fli block
O=C1C=C(O)c2cccc(O)c2C1=O	5	x	x	-3	x	9
COc1ccc(CCNc2ccncn2)cc1	x	56*	x	x	-12	x
COCC(=O)Nc1ccc2c(c1)OC[C@H](C)N(CCc1ccccc1)C[C@@H](C)[C@@H](OC)CN(C)C2=O	9	0[16.7 µM]	-6	2	11	-7
C[C@H](CO)N1C[C@H](C)[C@@H](CN(C)CC2CC2)OCc2ccccc2-c2c(n(C)c3ccccc23)C1=O	x	x	x	x	6	x
C[C@@H]1CCCCO[C@H](CN(C)S(=O)(=O)c2ccc(Cl)cc2)[C@H](C)CN([C@@H](C)CO)C(=O)c2cc(NS(=O)(=O)c3ccc(F)cc3)ccc2O1	1	-104[16.7 µM]	83*	-1	-9	4
COc1cc(OC)cc(C(=O)N2CC(=O)Nc3ccccc32)c1	-4	-40	48	8.7*	7	40
CCOc1ccc(OCC)c(NC(=O)CSc2nc3ccccc3c(=O)n2C)c1	9	91*	x	x	x	x
O=C(NCc1ccc(F)cc1F)[C@@H]1CCCN1C(=O)[C@@H]1CCCN1	x	22	80*	0	2	5
COc1cc(-c2noc(C)c2/C=C/c2ccc(OC(C)=O)cc2)cc(OC)c1OC	-34	x	69*	3	3	64*
Cc1ccccc1/C=C/c1cc[n+](C)cc1	-11	15	5	-2	7	-7
COc1ccccc1-c1cnc2c(c1)C(=O)N([C@H](C)CO)C[C@H](C)[C@H](CN(C)Cc1ccncc1)O2	3	2[16.7 µM]	x	0	2	-1
COc1ccc2nc(C)cc(N/N=C/c3ccccc3)c2c1	36	x	x	x	x	x
C[C@H]1CN([C@@H](C)CO)C(=O)Cc2cc(NC(=O)c3ccncc3)ccc2O[C@H]1CN(C)Cc1ccc(-c2ccccc2)cc1	-8	-10[16.7 µM]	69*	3	x	-14
CCCC(=O)Nc1ccc(Cl)c(NC(=S)NC(=O)c2cc3ccccc3o2)c1	x	x	73*	6	5	5
CC1(C)CC(=O)C2=C(C1)N(c1ccc(F)cc1)C(=O)CC2c1ccsc1 (stereo unspecified)	-2	21	-1	3	11	-1
O=C(O)c1ccccc1SC1CC(=O)N(c2ccccc2)C1=O (stereo unspecified)	x	-11	-11	x	2	x
COc1ccc2c3c([nH]c2c1)[C@H](CO)N(C(=O)c1ccc(F)cc1)CC31CN(C(=O)CC2CC2)C1	4	x	-12	1	x	-4
CCS(=O)(=O)N1CC(=O)N2[C@H](C1)[C@@H](c1ccc(C#CCC(C)C)cc1)[C@@H]2CO	7	x	19	10*	x	1
N#C[C@H]1[C@H](c2ccc(-c3ccccc3)cc2)[C@H](CO)N1C(=O)Cc1ccncc1	13	6[16.7 µM]	14	-6	-3	3
O=C(Nc1ccc(Cl)c(Cl)c1)N[C@H]1CC[C@H](CCn2cc(C3CCCCC3)nn2)O[C@@H]1CO	14	63*[16.7 µM]	-12	2	-12	13
C[C@@H]1CCCCO[C@@H](CN(C)C(=O)Nc2cccc3ccccc23)[C@H](C)CN([C@@H](C)CO)C(=O)c2cc(NS(=O)(=O)c3cn(C)cn3)ccc2O1	-12	21[16.7 µM]	23	2	x	19
CN(C)C(=O)c1cccc(-c2ccc3c(c2)[C@@H]2[C@@H](CCN2C(=O)c2cccnc2)[C@@H](CO)N3)c1	-2	x	-5	0	-6	3
C[C@@H]1CN([C@H](C)CO)C(=O)c2cc(NS(=O)(=O)c3ccc(Cl)cc3)ccc2O[C@@H](C)CCCCO[C@H]1CN(C)S(=O)(=O)c1cccs1	2	63*[16.7 µM]	13	0	-14	2
C[C@H](CO)N1C[C@H](C)[C@@H](CN(C)S(=O)(=O)c2cccs2)Oc2ccc(NS(=O)(=O)c3cn(C)cn3)cc2CC1=O	-1	1[16.7 µM]	-3	-3	2	2
CCOC(=O)COc1nc2c(c(-c3ccco3)c1C#N)CCc1ccccc1-2	-6	57*	12	4	-2	-12
SMILES	PGC1a acetyl inh	Env fusion inh	PAX8 inh HTS	F508del corr	FN deposition inh	EWS-Fli block
CCCOC(=O)C1C2C=CC(C3CC23)C1C(=O)OCC(=O)c1ccccc1 (stereo unspecified)	x	62*	x	x	x	x
CC(C)CC#Cc1ccc2c(c1)O[C@@H](CN(C)Cc1ccccn1)[C@H](C)CN([C@H](C)CO)S2(=O)=O	4	91*[16.7 µM]	72*	x	2	32
CCOC(=O)c1c(CSc2ccccc2)n(C)c2cc(Br)c(O)c(CN(C)C)c12	-17	67*	9	3	-8	7
COC(=O)c1cnc(Oc2ccc(NC(=O)NC(=O)c3c(F)cccc3F)cc2)cc1C(F)(F)F	7	18	22	x	-14	-2
C[C@@H]1CN([C@H](C)CO)C(=O)c2cc(NS(=O)(=O)c3ccc(F)cc3)ccc2O[C@@H](C)CCCCO[C@H]1CN(C)S(=O)(=O)c1ccc(Cl)cc1	2	-6[16.7 µM]	98*	2	-1	8
COC(=O)C1=CN(c2ccc(OC)cc2)C(N)=C(C#N)C1c1ccc(OC)cc1 (stereo unspecified)	x	-20	6	1	x	-1
C=CCN1C(=O)[C@]2(O[C@H](CCn3cc([C@H](O)c4ccccc4)nn3)[C@@H]([Si](C)(C)c3ccc(OC)cc3)[C@@H]2C)c2cc(N3CCOC3=O)ccc21	x	-3[16.7 µM]	1	4	x	16
CC1(C)NC(=O)N(CCOCCOc2cccc(Oc3ccccc3)c2)C1=O	-11	60*	x	x	x	x
O=c1cc(CSc2ccc(Cl)cc2)nc(-c2ccccn2)[nH]1	x	31	69*	7	18	14
CCCc1cn([C@H]2C[C@@H]3O[C@@H](CO)CC[C@@H]3O[C@@H]2CCc2ccc(-c3ccc(OC)cc3)cc2)nn1	-14	x	-10	-2	x	-10
O=C(c1ccccc1)c1ccc(Cn2cc(CCCO)nn2)cc1	-6	-1	6	1	-4	14
C[C@@H]1CCCCO[C@H](CN(C)S(=O)(=O)c2ccccc2)[C@@H](C)CN([C@@H](C)CO)C(=O)c2cc(NC(=O)C3CCCCC3)ccc2O1	1	-23[16.7 µM]	29	0	7	2
O=C(c1cccc(F)c1)N1CC[C@@H]2[C@H]1c1cc(-c3ccccc3F)ccc1N[C@@H]2CO	4	x	1	0	6	0
Oc1ccc(/C=C/c2ccc3ccccc3n2)cc1	x	-51	58	1	-4	79*
